Screening results from PubChem.
Only a selection was taken, and hits are over-represented in it overall.
GSK3 alpha inh – human GSK-3 alpha kinase inhibition; P49840; ADP-Glo luminescence, 60 min; inhibition, % at 10 µM; 320,000 tested, 0.1% active; AID 2650;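 active = more than half of replicates show inhibition above 20%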;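 also: GST-tagged GSK-3 alpha with peptide substrate and 25 µM ATP; 0% = DMSO neutral wells and 100% = GW8510 positive control wells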
Target sequence (P49840 whole entry, looked up): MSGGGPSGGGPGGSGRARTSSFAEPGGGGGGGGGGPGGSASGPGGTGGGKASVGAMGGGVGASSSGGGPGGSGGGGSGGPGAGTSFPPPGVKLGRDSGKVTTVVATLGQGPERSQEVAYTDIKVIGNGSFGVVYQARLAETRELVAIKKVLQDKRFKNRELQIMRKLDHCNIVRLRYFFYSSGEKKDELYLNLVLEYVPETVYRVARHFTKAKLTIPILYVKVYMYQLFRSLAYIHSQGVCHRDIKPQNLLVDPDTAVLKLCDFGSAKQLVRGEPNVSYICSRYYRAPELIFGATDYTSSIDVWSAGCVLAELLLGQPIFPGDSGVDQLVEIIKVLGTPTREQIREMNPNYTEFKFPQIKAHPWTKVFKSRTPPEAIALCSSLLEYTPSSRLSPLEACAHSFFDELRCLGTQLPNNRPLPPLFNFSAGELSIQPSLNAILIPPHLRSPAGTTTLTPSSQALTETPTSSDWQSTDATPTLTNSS
CDK5 inh – blocks human CDK5/p35 kinase activity; Q00535+Q15078; Recombinant CDK5/p35, ADP-Glo luminescence, 60 min; inhibition, % at 10 µM; 330,000 tested, 0.01% active; AID 488839;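 active = highest replicate inhibition of at least 50% and at least 75% of replicates reaching 50%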;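 also: plate controls were DMSO neutral control for no effect and GW8510 at 10 µM for full effect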
GSK3B inh – blocks human GSK3beta kinase activity | P49841 | AID 2097 | activity score (negative = inhibition), % at 10 µM | 300,000 tested, 0.038% active | GST-GSK3beta kinase, ADP-Glo luminescence, 60 min; hits give low values;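 active = more than half of replicate wells score below -50%, meaning over 50% inhibition versus plate controls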;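 also: 0% = median DMSO wells and -100% = median GW8510 positive control wells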
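Assay system: GST-fused GSK3beta enzyme, cell-free / Medium: Tris pH 7.5 buffer with MgCl2, DTT, BSA, heparin / Also added: peptide substrate plus 25 µM ATP (final) / Compound: 10 µM single point / Timing: kinase reaction with compound 60 min at room temperature / Detection: ADP-Glo luminescence / Benchmarks: DMSO neutral wells and GW8510 at 20 µM as positive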
DYRK1A inh – blocks rat Dyrk1A kinase activity | inhibition, % at 12.5 µM | 310,000 tested, 0.43% active | ADP-Glo luminescence, NFATc1 peptide | Q63470; in the data active = inhibition above about 50%;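 also: plate controls were vehicle with enzyme for no effect and no enzyme for full effect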
STK33 kinase inh – inhibitors of human STK33 kinase. 320,000 tested, 0.073% active. AID 2661. inhibition, % at 10 µM. purified STK33, MBP phosphorylation, ADP-Glo luminescence. Q9BYT3;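 active = inhibition at or above 25%, using the most active replicate where run in duplicate; inactive = inhibition below 25%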
The depositor's hits bear a star; . = no result given.

SMILES	GSK3 alpha inh	CDK5 inh	GSK3B inh	DYRK1A inh	STK33 kinase inh
Cc1cc(=O)n2c3c(c4c(cc13)c(CN(C)C)cc(=O)n4C)OC2	.	2	.	22	.
COc1ccc(-c2csc(NC(=O)c3ccccc3NS(=O)(=O)c3ccc(F)c(F)c3)n2)cc1	-5	-6	4	57*	-1
COC(=O)c1ccc(CSc2nnc(-c3ccncc3)o2)o1	66*	0	-42	-10	-1
O=C(Nc1ccccc1)Nc1ccncc1	-2	3	0	12	1
O=C(O)Cn1cc(/C=c2/sc3nc4ccccc4n3c2=O)c2ccccc21	-2	-2	-2	47	32*
CNc1nc(N)c([N+](=O)[O-])c(NCC2CCCO2)n1 (stereo unspecified)	47	1	-27	.	4
COC(=O)CCC1(C(N)=O)CCC(=O)c2ccccc21 (stereo unspecified)	.	2	.	2	.
O=C(Nc1ccc(S(=O)(=O)N2CCOCC2)cc1)c1ccc(Cl)c([N+](=O)[O-])c1	.	2	.	-6	.
CN(CCc1ccccc1)C(=O)c1cccc(NC(=O)Cc2cccc(NC(=O)C3CCCN(C(=O)C4CCCC4)C3)c2)c1 (stereo unspecified)	.	-4	.	6	.
c1csc(C2=Nn3c(nnc3-c3ccncc3)SC2)c1	87*	1	-26	31	4
CN(C)Cc1c(C(=O)N/N=C/c2ccncc2)nnn1-c1nonc1N	64*	1	-29	12	0
O=C(COC(=O)CCc1ccc(S(=O)(=O)N2CCOCC2)cc1)Nc1ccc(Cl)cn1	20	3	-18	6	-3
O=c1c2c([nH]c3ccc(Br)cc13)CCCC2	-3	0	-22	-8	0
CCCCC(=O)Nc1cc(OC)c(NC(=S)Nc2ccc(OC)cc2)cc1OC	.	1	.	-4	.
COC(=O)c1sc2nc(-c3ccco3)ccc2c1N	3	-2	4	2	2
COc1ccccc1NC(=S)N/N=C/c1cccc(C)c1	-3	1	7	-1	-1
CN(C)c1cc2c(c(N(C)C)c1)C(=O)c1ccccc1C2=O	1	-3	0	6	40*
COc1ccc(OCC(=O)NCc2nc(-c3ccccc3)no2)cc1	.	-2	.	6	.
Cc1cccc(-c2nc3ccccc3c3nncn23)c1	5	1	0	58*	53*
CCOc1ccccc1C(=O)Nc1cc(Cl)ccc1O	0	0	-3	23	26*
Nc1ccc(S(=O)(=O)Nc2nccs2)cc1N=Nc1ccccc1[N+](=O)[O-]	.	-2	.	1	.
Cc1cc(C(=O)CSc2nncs2)c(C)n1Cc1ccco1	2	0	2	-2	1
Nc1ncnc2c(C3OC(CO)C(O)C3O)scc12 (stereo unspecified)	.	-1	.	10	.
COc1cc(/C=C/C(O)=C/C(=O)/C=C/c2ccc(O)cc2)ccc1O	-3	-2	.	-1	43*
C/C(NCCCn1ccnc1)=C(\C#N)C(N)=O	51*	0	-22	6	-1
SMILES	GSK3 alpha inh	CDK5 inh	GSK3B inh	DYRK1A inh	STK33 kinase inh
N#CC(C#N)=Cc1c[nH]c(=O)c(C#N)c1Nc1ccccc1	74*	.	-25	.	-2
CCCN(CCC)Cc1c(C(=O)N/N=C/c2ccoc2)nnn1-c1nonc1N	72*	1	-58*	-1	1
O=C(O)c1cccc2c1-c1ccccc1/C2=N\Nc1ccccc1	-1	-1	1	7	-2
COc1ccc(CNc2nc3ccccc3s2)cc1OC	2	-1	4	6	89*
O=C(COC(=O)c1cc(S(=O)(=O)N2CCOCC2)ccc1F)Nc1ccc(Cl)cn1	51*	2	.	.	1
Oc1ccc(/C=N/Nc2ccc(C(F)(F)F)cn2)cc1	6	30	-13	.	31*
COc1ccccc1C(=O)Nc1cc(Cl)ccc1O	0	1	2	4	0
O=C(CSc1nnc(-c2ccc(O)cc2)o1)Nc1ccccc1	52*	1	.	2	-3
Cc1ccc(-c2nn(-c3ccccc3)cc2/C=N/O)cc1	78*	1	-52*	.	3
COC(=O)c1cc(NC(=O)C2COc3ccccc3O2)cc(C(=O)OC)c1 (stereo unspecified)	-2	0	3	4	29*
NC(=O)c1ncn([C@@H]2O[C@H](CNCc3c(OCc4ccccc4F)ccc4ccccc34)[C@@H](O)[C@H]2O)n1	.	0	.	.	.
ON=C1C2CC=C(c3ccccc3)C1CCC2 (stereo unspecified)	.	2	.	16	.
CC(CCC(C)C(C)(C)C)[C@@H]1CC[C@H]2C3C[C@H](OS(O)(=S)=S)[C@H]4C[C@H](OS(O)(=S)=S)[C@@H](OS(O)(=S)=S)C[C@]4(C)[C@H]3CC[C@]12C (stereo partly specified) (tested in a mixture with another compound)	3	80*	.	70*	1
CCCCCCCCCCOC(=O)Cn1c(COc2ccc(Cl)cc2)[n+](C)c2ccccc21	32	1	-15	3	32*
CCC1(CC)SC(N)=NC1=O	.	1	.	-2	.
O=C(Nc1nccs1)c1ccc(N2CCOCC2)c([N+](=O)[O-])c1	4	1	-8	16	26*
O=c1[nH]cccc1-c1nc2ccccc2[nH]1	72*	-3	-2	10	10
COc1ccc2c(c1O)C(=O)c1ccccc1C2=O	-1	.	5	.	0
Nc1nc(NC2CCCCC2)nc(NCCO)c1[N+](=O)[O-]	86*	1	-58*	2	3
Fc1ccccc1CSc1nnc(-c2ccccc2)o1	3	-1	-2	4	0
COc1cccc(-c2onc3ccc(C(=O)/C=C/N(C)C)cc23)c1	16	1	1	10	54*
Cc1nc2ccccc2n2c(-c3ccccc3)c3c(=O)n(C)c(=O)n(C)c3c12	59*	0	0	-1	-2
C#CCOCCOCCOCCNc1nc(N2CCN(C(=O)CCCCCCCCCCNC(=O)[C@H]([C@@H](C)CC)n3cc(CCCCCN)nn3)CC2)nc(N2CCN(C(=O)CCCCCCCCCCNC(=O)[C@H](CO)n3cc(CCCCCN)nn3)CC2)n1	28	6	.	55*	9
CSc1nc2ncc3c(n2n1)CC1c2ccccc2CCN1C3=O (stereo unspecified)	72*	-2	-27	0	0
CC(=O)C1CCC2C3CCC4CC(=O)CCC4(C)C3C=CC12C (stereo unspecified)	.	2	.	-6	.
SMILES	GSK3 alpha inh	CDK5 inh	GSK3B inh	DYRK1A inh	STK33 kinase inh
CCN1C[C@@H]2[C@@H]3C(=O)N(Cc4ccccc4)C(=O)[C@@H]3[C@](Cc3ccccc3)(C1=O)N2C(=O)c1ccc(Br)cc1	.	-1	.	1	.
COc1ccc(OC)c(S(=O)(=O)N2CCCC(C(=O)NC3CC3)C2)c1 (stereo unspecified)	.	0	.	-2	.
Cc1oc2ccc(O)c(CN3CCOCC3)c2c1C(=O)c1ccc(Cl)cc1	9	1	1	9	-1
CN(C)S(=O)(=O)c1cccc2c1C(=O)c1ccccc1C2=O	1	1	2	3	0
CCN1CCN(c2cc(C)c3cc(NC(=O)c4ccc(Br)o4)ccc3n2)CC1	-2	2	1	4	29*
CCN1CCN(c2cc(C)c3cc(NC(=O)c4ccncc4)ccc3n2)CC1	0	1	3	1	0
c1ccc(CSc2nnc(-c3ccncc3)o2)cc1	67*	7	1	26	0
